Reference: ChEMBL document CHEMBL4390663, “Cationic biaryl 1,2,3-triazolyl peptidomimetic amphiphiles: synthesis, antibacterial evaluation and preliminary mechanism of action studies” (Eur J Med Chem, 2019)
Converted amounts (≈) assume the structure as drawn.

Tests used:
[1] = test system: Clostridioides difficile; assay: Antibacterial activity against Clostridium difficile ATCC 700057 incubated for 48 hrs by CLSI method; assay type: functional; settings: ATCC 700057, 48 h
How it was run: (§1)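 Broth microdilution per CLSI anaerobe method in pre-reduced (2-4 h) Brucella broth with haemin and vitamin K, 35 °C anaerobically for 48 h. Compounds from 5 mg/mL DMSO stocks, twofold dilutions in water mixed with double-strength broth; final 0.25–128 μg/mL. […] Triplicate; modal MIC read visually as lowest concentration inhibiting growth.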

[2] = test system: Pseudomonas aeruginosa; assay: Antimicrobial activity against Pseudomonas aeruginosa ATCC 27853 incubated for 18 hrs by CLSI method; assay type: functional; settings: ATCC 27853, 18 h
How it was run: (§2)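 Screen run by CO-ADD: mid-log cultures in cation-adjusted MHB, 5 × 10^5 CFU/mL, compounds at up to 32 μg/mL in 1:2 serial dilutions (8 steps), final DMSO ≤0.5%, duplicate. 37 °C for 18 h without shaking; OD600 read against media-only and untreated-bacteria references. MIC = lowest concentration giving ≥80% inhibition; colistin standard.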

[3] = Haemolytic activity in sheep erythrocytes at 5 ug/ml incubated for 2 hrs under shaking condition relative to control; assay type: ADME, cell-based, Ovis aries, Erythrocyte; settings: read-out: Activity
How it was run: (§3)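 Compounds in PBS mixed with washed sheep erythrocytes (2% final) at 5 or 50 μg/mL, rocked 2 h at 37 °C, centrifuged; supernatant absorbance at 540 nm. PBS-only value subtracted, then expressed relative to water lysis (100%). Triplicate, means reported.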

[4] = test system: Acinetobacter baumannii; assay: Antimicrobial activity against Acinetobacter baumannii ATCC 19606 incubated for 18 hrs by CLSI method; assay type: functional; settings: ATCC 19606 = CIP 70.34 = JCM 6841, 18 h; how it was run: as §2
[5] = Haemolytic activity in sheep erythrocytes at 50 ug/ml incubated for 2 hrs under shaking condition relative to control; assay type: ADME, cell-based, Ovis aries, Erythrocyte; settings: read-out: Activity; how it was run: as §3
[6] = test system: Staphylococcus aureus; assay: Antibacterial activity against methicillin-resistant Staphylococcus aureus NCTC 10442 incubated for 24 hrs by CLSI method; assay type: functional; settings: NCTC 10442, 24 h
How it was run: (§4)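 Broth microdilution per CLSI aerobic guidance in Mueller Hinton broth, ambient air, 35 °C for 24 h. DMSO stocks were diluted in water, then serially diluted with double-strength broth inoculum added, for final 0.25–128 μg/mL. […] MIC was read visually as the lowest concentration inhibiting growth; the modal value of triplicates was recorded.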

[7] = test system: Klebsiella pneumoniae; assay: Antibacterial activity against Klebsiella pneumoniae 700603 incubated for 18 hrs by CLSI method; assay type: functional; settings: Klebsiella pneumoniae, 700603, 18 h; how it was run: as §2
[8] = test system: Escherichia coli; assay: Antibacterial activity against Escherichia coli ATCC 25922 incubated for 18 hrs by CLSI method; assay type: functional; settings: ATCC 25922, 18 h; how it was run: as §2
[9] = test system: Streptococcus pneumoniae; assay: Antibacterial activity against Streptococcus pneumoniae ATCC 49619 incubated for 24 hrs by CLSI method; assay type: functional; settings: ATCC 49619, 24 h
How it was run: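 CLSI broth microdilution in MHB with 2.5% lysed horse blood, 5% CO2, 35 °C, 24 h. Compounds from 5 mg/mL DMSO stocks diluted in water plus double-strength broth; final 0.25–128 μg/mL. […] Triplicate; modal MIC read visually as lowest growth-inhibiting concentration.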

[10] = test system: Staphylococcus aureus; assay: Antimicrobial activity against Staphylococcus aureus ATCC 43300 incubated for 18 hrs by CLSI method; assay type: functional; settings: ATCC 43300, 18 h
[11] = test system: Staphylococcus aureus; assay: Antimicrobial activity against Staphylococcus aureus ATCC 29213 incubated for 24 hrs by CLSI method; assay type: functional; settings: ATCC 29213, 24 h; how it was run: as §4
[12] = Cytotoxicity against human HEK293 cells assessed as reduction in cell growth incubated for 20 hrs by resazurin dye-based fluorometric assay
How it was run: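 HEK293 cells, 5000 per well in DMEM + 10% FBS, exposed to compounds (top 32 μg/mL, 1:2 serial dilution ×8, ≤0.5% DMSO, duplicate) for 20 h at 37 °C, 5% CO2. Resazurin added (2.3 μg/mL final), 3 h further; fluorescence ex 560/em 590 nm. CC50 from sigmoidal dose-response fit against log concentration; tamoxifen standard.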

[13] = test system: Enterococcus faecalis; assay: Antibacterial activity against Enterococcus faecalis ATCC 29212 incubated for 24 hrs by CLSI method; assay type: functional; settings: ATCC 29212, 24 h
[14] = test system: Clostridioides difficile; assay: Antibacterial activity against Clostridium difficile NSW132 RT027 incubated for 48 hrs by CLSI method; assay type: functional; settings: NSW132 RT027, 48 h; how it was run: as §1
[15] = test system: Staphylococcus aureus; assay: Antimicrobial activity against glycopeptide intermediate susceptible Staphylococcus aureus NRS17 incubated for 18 hrs by CLSI method; assay type: functional; settings: NRS17, 18 h
[16] = test system: Streptococcus pneumoniae; assay: Antibacterial activity against MDR Streptococcus pneumoniae ATCC 700677 incubated for 18 hrs by CLSI method; assay type: functional; settings: ATCC 700677, 18 h
[17] = test system: Staphylococcus aureus; assay: Antimicrobial activity against glycopeptide intermediate susceptible/methicillin-resistant Staphylococcus aureus NRS1 incubated for 18 hrs by CLSI method; assay type: functional; settings: NRS1, 18 h
[18] = test system: Enterococcus faecalis; assay: Antimicrobial activity against vancomycin-resistant Enterococcus faecalis clinical isolate incubated for 18 hrs by CLSI method; assay type: functional
[19] = test system: Staphylococcus aureus; assay: Induction of cytoplasmic membrane depolarization in Staphylococcus aureus ATCC 29213 at 32 ug/ml incubated for 30 mins by diSC35 staining based fluorescence assay relative to control; assay type: functional
How it was run: (§5)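 Mid-log cells (1.5 McFarland) loaded with 4 µM diSC3(5) in the dark at room temperature: S. aureus in PBS 30 min; E. coli in 5 mM HEPES/20 mM glucose pH 7.2 for 60 min, then 100 mM KCl and 0.5 mM EDTA. Baseline fluorescence (ex 620/em 670 nm) ~8 min, then compound added (final 32 µg/mL S. aureus, 64 µg/mL E. coli), tracked ~30 min.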

[20] = test system: Escherichia coli; assay: Induction of cytoplasmic membrane depolarization in Escherichia coli NCTC 10418 at 64 ug/ml incubated for 30 mins by diSC35 staining based fluorescence assay relative to control; assay type: functional; how it was run: as §5
[21] = test system: Escherichia coli; assay: Induction of plasma membrane permeabilization in Escherichia coli NCTC 10418 at 32 ug/ml measured for 30 mins by propidium iodide staining based fluorescence assay relative to control; assay type: functional
How it was run: (§6)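 Mid-log cells (1.5 McFarland) with 4 µM propidium iodide, dark, room temperature: S. aureus in PBS 30 min; E. coli in 5 mM HEPES/20 mM glucose pH 7.2 for 60 min, then 100 mM KCl and 0.5 mM EDTA. Fluorescence (ex 544/em 615 nm) read ~8 min baseline, then ~30 min after compound at 32 µg/mL final.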

[22] = test system: Staphylococcus aureus; assay: Induction of plasma membrane permeabilization in Staphylococcus aureus ATCC 29213 at 32 ug/ml measured for 30 mins by propidium iodide staining based fluorescence assay relative to control; assay type: functional; how it was run: as §6
[23] = test system: Staphylococcus aureus; assay: Antimicrobial activity against methicillin-resistant Staphylococcus aureus ATCC 43300 incubated for 18 hrs by CLSI method; assay type: functional; settings: ATCC 43300, 18 h
[24] = test system: Staphylococcus aureus; assay: Antimicrobial activity against vancomycin resistant Staphylococcus aureus NARSA VRS10 incubated for 18 hrs by CLSI method; assay type: functional; settings: NARSA VRS10, 18 h
[25] = test system: Staphylococcus aureus; assay: Antimicrobial activity against methicillin-resistant Staphylococcus aureus clinical isolate with reduced daptomycin susceptibility incubated for 18 hrs by CLSI method; assay type: functional
[26] = test system: Staphylococcus aureus; assay: Antimicrobial activity against methicillin-resistant Staphylococcus aureus clinical isolate incubated for 18 hrs by CLSI method; assay type: functional

Row | SMILES | MIC [1] [µg/mL] | MIC [2] [µg/mL] | hemolysis at 2 h, 5 ug/ml [3] [%] | MIC [4] [µg/mL] | hemolysis at 2 h, 50 ug/ml [5] [%] | MIC [6] [µg/mL] | MIC [7] [µg/mL] | MIC [8] [µg/mL] | MIC [9] [µg/mL] | MIC [10] [µg/mL] | MIC [11] [µg/mL] | CC50 at 20 h [12] [µg/mL] | MIC [13] [µg/mL] | MIC [14] [µg/mL] | MIC [15] [µg/mL] | MIC [16] [µg/mL] | MIC [17] [µg/mL] | MIC [18] [µg/mL] | other results
1 | CC(C)CCOc1ccccc1-c1ccccc1OCc1cn(C[C@@H](CCCCN)NC(=O)[C@@H](CCCNC(=N)N)n2cc(C3CCCCC3)nn2)nn1.Cl.Cl | 4 | 8 | 1.9 | 16 | 22.9 | 4 | 16 | 8 | 4 | 4 | 8 | 14.2 | 8 | 8 | – | – | – | – | –
2 | CN[C@H](CC(C)C)C(=O)N[C@H]1C(=O)N[C@@H](CC(N)=O)C(=O)N[C@H]2C(=O)N[C@H]3C(=O)N[C@H](C(=O)N[C@H](C(=O)O)c4cc(O)cc(O)c4-c4cc3ccc4O)[C@H](O)c3ccc(c(Cl)c3)Oc3cc2cc(c3O[C@@H]2O[C@H](CO)[C@@H](O)[C@H](O)[C@H]2O[C@H]2C[C@](C)(N)[C@H](O)[C@H](C)O2)Oc2ccc(cc2Cl)[C@H]1O [VANCOMYCIN] | 0.5 (≈ 0.345 µM) | – | – | – | – | – | – | – | 1 (≈ 0.69 µM) | – | – | – | – | 0.5 (≈ 0.345 µM) | 8 (≈ 5.52 µM) | 1 to 2 (≈ 0.69 to 1.38 µM) | 8 (≈ 5.52 µM) | > 32 | –
3 | CC(C)CCOc1ccccc1-c1ccccc1OCc1cn(C[C@@H](CCCNC(=N)N)NC(=O)[C@@H](CCCCN)n2cc(CCc3ccccc3)nn2)nn1.Cl.Cl | 16 | 8 | 1.7 | 16 | 28.8 | 4 | 16 | 4 | 4 | 2 | 4 | 17.4 | 8 | 16 | – | – | – | – | –
4 | CC(C)CCOc1ccc2ccccc2c1-c1c(OCc2cn(C[C@@H](CCCNC(=N)N)NC(=O)Cc3ccccc3)nn2)ccc2ccccc12.Cl | 64 | > 32 | 1 | > 32 | 87.4 | 4 | > 32 | > 32 | 8 | 4 | 4 | 16.5 | 8 | 64 | – | – | – | – | –
5 | CC(C)CCOc1ccccc1-c1ccccc1OCc1cn(C[C@@H](CCCCN)NC(=O)[C@@H](CCCNC(=N)N)n2cc(CC3CCCCC3)nn2)nn1.Cl.Cl | 4 | 16 | 1.5 | 8 | 42.4 | 4 | 16 | 4 | 4 | 2 | 4 | > 32 | 4 | 4 | – | – | – | – | Activity [19]: 120 - 180%; Activity [20]: 460 - 900%; Activity [21]: 25 - 40%; Activity [22]: 600%
6 | CC(C)CCOc1ccc2ccccc2c1-c1c(OCc2cn(C[C@@H](CCCCN)NC(=O)[C@@H](CCCNC(=N)N)NC(=O)Cc3ccc4c(c3)OCO4)nn2)ccc2ccccc12.Cl.Cl | 8 | – | – | – | – | 4 | – | – | 4 | – | 4 | – | 4 | 32 | 4 | 2 | 2 to 4 | 2 | MIC [23]: 2 µg/mL; MIC [24]: 4 µg/mL; MIC [25]: 4 µg/mL; MIC [26]: 4 µg/mL
